Results from different studies.
KDR: Vascular endothelial growth factor receptor 2 (KDR, Homo sapiens, UniProt P35968)
PADI1: Protein-arginine deiminase type-1 (PADI1, Homo sapiens, UniProt Q9ULC6)
CDK16: Cyclin-dependent kinase 16 (CDK16, Homo sapiens, UniProt Q00536)

Compound | target | test | test system | setting | quantity | result
CC[C@H]1OC(=O)[C@H](C)[C@@H](O[C@H]2C[C@@](C)(OC)[C@@H](O)[C@H](C)O2)[C@H](C)[C@@H](O[C@@H]2O[C@H](C)C[C@H](N(C)C)[C@H]2O)[C@](C)(O)C[C@@H](C)C(=O)[C@H](C)[C@@H](O)[C@]1(C)O | Motilin receptor (MLNR, Homo sapiens, UniProt O43193) | inositol phosphate, agonist, TR-FRET | AD293 | – | Emax | 100%
NCCCC[C@H](NC(=O)[C@@H]1CCCN1C(=O)[C@@H]1CSSC[C@H](NC(=O)CNC(=O)CNC(=O)CN)C(=O)N[C@@H](Cc2ccc(O)cc2)C(=O)N[C@@H](Cc2ccccc2)C(=O)N[C@@H](CCC(N)=O)C(=O)N[C@@H](CC(N)=O)C(=O)N1)C(=O)NCC(N)=O | Vasopressin V1a receptor (AVPR1A, Homo sapiens, UniProt P37288) | calcium signal, agonist | CHO-S | – | Emax | 41%
COc1ccc(NC(=O)c2c(Nc3ccccc3)sc(C(=O)NN=Cc3ccc(Cl)cc3)c2NC(C)=O)cc1 | KDR | enzyme activity, inhibitor | – | 1 µM | remaining activity | 83.7%
CC(C)(C)n1nnc([C@H](CCCNC(=N)CF)NC(=O)c2ccccc2)n1 | PADI1 | enzyme activity, inhibitor | – | – | kinact/KI | 26.6 M⁻¹ s⁻¹
COc1ccc(C=NNC(=O)c2sc(Nc3ccccc3)c(C(=O)Nc3ccc(OC)cc3)c2NC(C)=O)cc1 | KDR | enzyme activity, inhibitor | – | 10 nM | remaining activity | 96%
N=C(CCl)NCCC[C@H](NC(=O)c1ccccc1C(=O)O)c1nn[nH]n1 | PADI1 | enzyme activity, inhibitor | – | – | kinact/KI | 1370 M⁻¹ s⁻¹
CN(C)C1CCN(CC#Cc2nn(C3CCCC3)c3nc(NCc4ccccc4)ncc23)C1 (centres unmarked) | cGMP-dependent protein kinase 2 (PRKG2, Homo sapiens, UniProt Q13237) | enzyme activity, inhibitor, FRET | – | 0.1 µM | inhibition | 7%
O=C(O)c1ccc2c(c1)nc(NCCc1cccc(Cl)c1)c1ncncc12 | Dual specificity tyrosine-phosphorylation-regulated kinase 2 (DYRK2, Homo sapiens, UniProt Q92630) | enzyme activity, inhibitor, radiometric | – | 1 µM | remaining activity | 76%
CC(=O)NCCc1c[nH]c2ccc(O)cc12 | Sulfotransferase 1C4 (SULT1C4, Homo sapiens, UniProt O75897) | enzyme activity, substrate | – | pH 7 | Km | 45.7 µM
Cc1ccc(C(=O)Nc2ccc(CN3CCN(C)CC3)c(C(F)(F)F)c2)cc1C#Cc1cnc2cccnn12 | Phosphatidylinositol 4,5-bisphosphate 3-kinase catalytic subunit alpha isoform (PIK3CA, Homo sapiens, UniProt P42336, Q546K) | enzyme activity, inhibitor | – | 23.5 nM | remaining activity | 88%
CC(C)(C)n1nnc([C@H](CCCNC(=N)CCl)NC(=O)c2ccccc2)n1 | PADI1 | enzyme activity, inhibitor | – | – | kinact/KI | 52.4 M⁻¹ s⁻¹
COc1ccc(NC(=O)c2c(Nc3ccccc3)sc(C(=O)NN=Cc3cc(OC)c(OC)c(OC)c3)c2NC(C)=O)cc1 | KDR | enzyme activity, inhibitor | – | 0.1 µM | remaining activity | 95.4%
N=C(CCl)NCCC[C@H](NC(=O)c1ccc(-c2ccccc2)cc1)c1nn[nH]n1 | PADI1 | enzyme activity, inhibitor | – | – | kinact/KI | 51.7 M⁻¹ s⁻¹
COc1ccc(NC(=O)c2c(Nc3ccccc3)sc(C#N)c2NC(=O)CNc2ccc(Br)cc2)cc1 | KDR | enzyme activity, inhibitor | – | 10 nM | remaining activity | 93%
CCC1(CC)NC(=O)c2c(c3ccc(Cl)c(Cl)c3n2C)C1C#N (centres unmarked) | CDK16 | thermal stability, DSF | – | 10 µM | ΔTm | 0.3 °C
COc1ccc(NC(=O)c2c(Nc3ccccc3)sc(C#N)c2NC(=O)CNc2ccc([N+](=O)[O-])cc2)cc1 | KDR | enzyme activity, inhibitor | – | 1 µM | remaining activity | 79.1%
Cn1c2c(Cl)c(Cl)ccc2c2cc[nH]c(=O)c21 | CDK16 | thermal stability, DSF | – | 10 µM | ΔTm | 0 °C
N=C(CF)NCCC[C@H](NC(=O)c1ccc(-c2ccccc2)cc1)c1nn[nH]n1 | PADI1 | enzyme activity, inhibitor | – | – | kinact/KI | 13.7 M⁻¹ s⁻¹
NS(=O)(=O)c1ccc(Nc2nc(-c3ccc(F)cc3)c3ccccc3n2)cc1 | ATPase family AAA domain-containing protein 2 (ATAD2, Homo sapiens, UniProt Q6PL18) | binding, competition with immobilised ligand | – | 1 µM | remaining binding | 85%
Cc1ccc(C(=O)NCc2ccsc2)cc1C#Cc1cn(C(C)C)c2ncnc(N)c12 | [Pyruvate dehydrogenase (acetyl-transferring)] kinase isozyme 2, mitochondrial (PDK2, Homo sapiens, UniProt Q15119) | enzyme activity, inhibitor | – | 1 µM | activity vs control | 91%
Cc1cnc(Nc2ccc(OCCN3CCCC3)cc2)nc1Nc1cccc(S(=O)(=O)NC(C)(C)C)c1 | ATPase family AAA domain-containing protein 2, bromodomain (ATAD2, Homo sapiens, UniProt Q6PL18) | thermal stability, DSF | – | 10 µM | ΔTm | -0.25 °C
COc1ccc(NC(=O)c2c(Nc3ccccc3)sc(C(=O)NN=Cc3ccc(OC)c(O)c3)c2NC(C)=O)cc1 | KDR | enzyme activity, inhibitor | – | 1 µM | remaining activity | 63.2%
Nc1ncnc2occ(-c3ccc(NC(=O)Nc4cc(C(F)(F)F)ccc4F)cc3)c12 | Phosphatidylinositol 5-phosphate 4-kinase type-2 beta (PIP4K2B, Homo sapiens, UniProt P78356) | enzyme activity, inhibitor | – | 20 µM | remaining activity | 100%
CC(C)(C)n1nnc([C@H](CCCNC(=N)CF)NC(=O)c2ccccc2C(=O)O)n1 | PADI1 | enzyme activity, inhibitor | – | – | kinact/KI | 1670 M⁻¹ s⁻¹
COc1ccc(NC(=O)c2c(Nc3ccccc3)sc(C#N)c2NC(=O)CNc2ccc(Cl)cc2)cc1 | KDR | enzyme activity, inhibitor | – | 10 µM | remaining activity | 29.6%
CC1(C)NC(=O)c2[nH]c3c(Cl)c(Cl)ccc3c2C1C#N (centres unmarked) | CDK16 | thermal stability, DSF | – | 10 µM | ΔTm | 0.4 °C
